Converted amounts (≈) assume the structure as drawn. The source made the active and inactive calls. The rule behind the calls is not given here.
Columns and labels:
[1] = tested on: Sclerotinia sclerotiorum; assay: Antifungal activity against Sclerotinia sclerotiorum assessed as reduction in growth at 50 mg/l by mycelium growth rate method relative to control; type: functional
How it was run: (§1)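 Mycelium growth rate method against S. sclerotiorum, P. capsici, P. piricola, R. cerealis, W. anthracnose and R. bakanae. Each compound tested at 50 mg/L, with chlorothalonil and PTB as controls. Relative inhibitory ratio (%) calculated from mycelial growth.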

[2] = tested on: Brassica rapa subsp. oleifera; assay: Herbicidal activity against Brassica campestris L assessed as inhibition of rape root growth at 10 mg/l root growth incubated for 48 hrs relative to control; type: functional
How it was run: (§2)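 Rape seeds soaked in distilled water for 4 h, then placed on filter paper wetted with inhibitor solution, 15 seeds per 6-cm dish. Germinated in the dark at 28 °C for 48 h. Mean length of 10 roots per plate measured.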

[3] = tested on: Botryosphaeria berengeriana; assay: Antifungal activity against Physalospora pyricola assessed as reduction in growth at 50 mg/l by mycelium growth rate method relative to control; type: functional; how it was run: as §1
[4] = tested on: Candida albicans; assay: Antifungal activity against Candida albicans isolate g5 grown in RPMI 1640 medium incubated for 24 hrs by microdilution method; type: functional; conditions: isolate g5, 24 h
How it was run: (§3)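 C. albicans standard strain SC5314 and clinical isolates g5 and 17# tested by broth microdilution in YNB or RPMI 1640 medium. Plates incubated at 35 °C for up to 72 h, with visual readings taken at 24 h. MIC taken as the lowest concentration preventing visible growth.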

[5] = tested on: Ceratobasidium cereale; assay: Antifungal activity against Rhizoctonia cerealis assessed as reduction in growth at 50 mg/l by mycelium growth rate method relative to control; type: functional; how it was run: as §1
[6] = tested on: Phytophthora capsici; assay: Antifungal activity against Phytophthora capsici assessed as reduction in growth at 50 mg/l by mycelium growth rate method relative to control; type: functional; how it was run: as §1
[7] = tested on: Colletotrichum; assay: Antifungal activity against Colletotrichum (W. anthracnose) assessed as reduction in growth at 50 mg/l by mycelium growth rate method relative to control; type: functional; how it was run: as §1
[8] = tested on: Candida albicans; assay: Antifungal activity against Candida albicans SC5314 grown in RPMI 1640 medium incubated for 24 hrs by microdilution method; type: functional; conditions: SC5314, 24 h; how it was run: as §3
[9] = tested on: Candida albicans; assay: Inhibition of Candida albicans AHAS catalytic subunit at 10 uM using pyruvate as substrate measured after 30 mins by colorimetric method relative to control
How it was run: (§4)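 Colorimetric assay in 50 mM potassium phosphate pH 7.0 with 50 mM pyruvate, 1 mM thiamine diphosphate, 10 mM MgCl2 and 10 μM FAD. Incubated 30 min at 37 °C for plant AHAS and 30 °C for fungal AHAS. Acetolactate formed was then quantified.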

[10] = tested on: Tobacco mosaic virus; assay: Antiviral activity against Tobacco mosaic virus inoculated in Nicotiana tabacum leaves assessed as passivation by measuring local lesion numbers at 100 mg/l pre-incubated with virus for 30 mins followed by inoculation and measured up to 4 days; type: functional
How it was run: (§5)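 Passivation assay: TMV mixed with an equal volume of compound solution for 30 min, then rubbed onto the left half of N. tabacum L. leaves. The right half received virus mixed with solvent as control. Local lesions counted 3–4 days after inoculation. Compounds tested at 500 or 100 mg/L.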

[11] = tested on: Candida albicans; assay: Antifungal activity against Candida albicans isolate 17 grown in YNB medium incubated for 24 hrs by microdilution method; type: functional; conditions: isolate 17, 24 h; how it was run: as §3
[12] = tested on: Candida albicans; assay: Antifungal activity against Candida albicans isolate g5 grown in YNB medium incubated for 24 hrs by microdilution method; type: functional; conditions: isolate g5, 24 h; how it was run: as §3
[13] = tested on: Candida albicans; assay: Antifungal activity against Candida albicans SC5314 grown in YNB medium incubated for 24 hrs by microdilution method; type: functional; conditions: SC5314, 24 h; how it was run: as §3
[14] = tested on: Arabidopsis thaliana; assay: Inhibition of Arabidopsis thaliana AHAS catalytic subunit using pyruvate as substrate at 10 uM measured after 30 mins by colorimetric method relative to control; how it was run: as §4
[15] = tested on: Brassica rapa subsp. oleifera; assay: Herbicidal activity against Brassica campestris L assessed as inhibition of rape root growth at 100 mg/l root growth incubated for 48 hrs relative to control; type: functional; how it was run: as §2
[16] = tested on: Fusarium fujikuroi; assay: Antifungal activity against Gibberella fujikuroi assessed as reduction in growth at 50 mg/l by mycelium growth rate method relative to control; type: functional; how it was run: as §1
[17] = tested on: Tobacco mosaic virus; assay: Antiviral activity against Tobacco mosaic virus inoculated in Nicotiana tabacum leaves assessed as passivation by measuring local lesion numbers at 500 mg/l pre-incubated with virus for 30 mins followed by inoculation and measured up to 4 days; type: functional; how it was run: as §5
[18] = tested on: Severe acute respiratory syndrome-related coronavirus; assay: Inhibition of SARS coronavirus M protease using AVLQSGFRKK as substrate at 20 uM by FRET assay relative to control
How it was run: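 Purified SARS-CoV Mpro assayed by FRET. Protein, compound and substrate were preheated at 37 °C and oscillated. Fluorescence (ex 320/em 405 nm) was read every 5 s for 200 reads.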

[19] = tested on: Candida albicans; assay: Antifungal activity against Candida albicans isolate 17 grown in RPMI 1640 medium incubated for 24 hrs by microdilution method; type: functional; conditions: isolate 17, 24 h; how it was run: as §3
[20] = tested on: Mythimna separata; assay: Insecticidal activity against Mythimna separata assessed as larval mortality at 600 mg/l by leaf-dip method; type: functional
[21] = tested on: Candida albicans; assay: Inhibition of Candida albicans AHAS catalytic subunit at 100 uM using pyruvate as substrate measured after 30 mins by colorimetric method relative to control; how it was run: as §4
[22] = tested on: Arabidopsis thaliana; assay: Inhibition of Arabidopsis thaliana AHAS catalytic subunit using pyruvate as substrate at 100 uM measured after 30 mins by colorimetric method relative to control; how it was run: as §4

| Compound | inhibition at 50 µg/mL [1] | inhibition (INH) [2] | inhibition at 50 µg/mL [3] | MIC [4] | inhibition at 50 µg/mL [5] | inhibition at 50 µg/mL [6] | inhibition at 50 µg/mL [7] | MIC [8] | inhibition [9] | inhibition [10] | MIC [11] | MIC [12] | MIC [13] | inhibition [14] | inhibition (INH) [15] | inhibition at 50 µg/mL [16] | inhibition at 500 µg/mL [17] | inhibition [18] | MIC [19] | mortality at 600 µg/mL [20] | further results |
| --- | --- | --- | --- | --- | --- | --- | --- | --- | --- | --- | --- | --- | --- | --- | --- | --- | --- | --- | --- | --- | --- |
| COc1nc(OC)nc(Sc2ccc(F)cc2C(=O)O)n1 | 55.6% | 1.6% | 45.3% | > 100 µg/mL | 57.1% | 16.7% | 19% | > 100 µg/mL | 56.1% | inactive | 50 µg/mL (≈ 161 µM) | > 100 µg/mL | > 100 µg/mL | 3.3% | 33.3% | 30.3% | 0% | 94.5% | 100 µg/mL (≈ 321 µM) | 80% | inhibition [21]: 77.6%; inhibition [22]: 68.6% |
| COc1nc(OC)nc(Sc2ccc(C#N)cc2F)n1 | 13.9% | 41.8% | 54.7% | 100 µg/mL (≈ 342 µM) | 58.3% | 16.7% | 23.8% | 100 µg/mL (≈ 342 µM) | 55.7% | inactive | 6.25 µg/mL (≈ 21.4 µM) | 12.5 µg/mL (≈ 42.8 µM) | 6.25 µg/mL (≈ 21.4 µM) | 42.9% | 54.2% | 27.3% | 0% | 49.7% | 100 µg/mL (≈ 342 µM) | 0% | inhibition [21]: 85.4%; inhibition [22]: 63.3% |
| COc1nc(OC)nc(Sc2cccc(F)c2C#N)n1 | 63.9% | 2.2% | 45.3% | 100 µg/mL (≈ 342 µM) | 52.4% | 33.3% | 42.9% | 100 µg/mL (≈ 342 µM) | 46.3% | inactive | 3.12 µg/mL (≈ 10.7 µM) | 12.5 µg/mL (≈ 42.8 µM) | 6.25 µg/mL (≈ 21.4 µM) | 34.5% | 26.2% | 24.2% | 0% | 90.8% | 100 µg/mL (≈ 342 µM) | 20% | inhibition [21]: 70.4%; inhibition [22]: 86.5% |
| COc1nc(OC)nc(Sc2cccc(Cl)c2C#N)n1 | 50% | 0% | 51.6% | > 100 µg/mL | 27.4% | 33.3% | 40.5% | > 100 µg/mL | 38.9% | inactive | > 100 µg/mL | > 100 µg/mL | > 100 µg/mL | 19.8% | 17.4% | 21.2% | 0% | 76.6% | > 100 µg/mL | 5% | inhibition [21]: 59.5%; inhibition [22]: 79.3% |
| COc1nc(OC)nc(Sc2ccc(C(=O)O)cc2F)n1 | 61.1% | 0% | 53.1% | > 100 µg/mL | 57.1% | 16.7% | 19% | > 100 µg/mL | 52.3% | inactive | 3.12 µg/mL (≈ 10 µM) | > 100 µg/mL | > 100 µg/mL | 13.8% | 27.6% | 6.1% | 0% | 89.5% | > 100 µg/mL | 30% | inhibition [21]: 94.9%; inhibition [22]: 18.7% |
| COc1nc(OC)nc(Sc2cccc(Br)c2C#N)n1 | 13.9% | 0% | 73.4% | > 100 µg/mL | 31% | 25% | 47.6% | > 100 µg/mL | 34.8% | inactive | 6.25 µg/mL (≈ 17.7 µM) | 12.5 µg/mL (≈ 35.4 µM) | 12.5 µg/mL (≈ 35.4 µM) | 40.3% | 14.3% | 21.2% | 0% | 96.3% | > 100 µg/mL | 75% | inhibition [21]: 71.1%; inhibition [22]: 74.7% |
| COc1nc(OC)nc(Sc2ccc(C(=O)O)cc2Br)n1 | 77.8% | 0% | 46.9% | > 100 µg/mL | 58.3% | 41.7% | 35.7% | > 100 µg/mL | 50.1% | inactive | > 100 µg/mL | > 100 µg/mL | > 100 µg/mL | 22.4% | 34.3% | 57.6% | 21.4% | 25% | > 100 µg/mL | 10% | inhibition [21]: 92.4%; inhibition [22]: 30% |

Reference: ChEMBL document CHEMBL4390648, “Chemical synthesis, crystal structure, versatile evaluation of their biological activities and molecular simulations of novel pyrithiobac derivatives” (Eur J Med Chem, 2019)
